Test results reported in ChEMBL document CHEMBL4834396, “Molecular Recognition and Imaging of Human Telomeric G-Quadruplex DNA in Live Cells: A Systematic Advancement of Thiazole Orange Scaffold To Enhance Binding Specificity and Inhibition of Gene Expression” (J Med Chem, 2021).
Activity calls are given as the source filed them. The calls are words filed in the database; no cut-off is given here.

How the values were obtained:
Quadruplex DNA [1] = test: Stabilization of telomeric Htg24 G-quadruplex DNA (unknown origin) assessed as inhibition of DNA amplification at 20 uM by PCR analysis; format: nucleic-acid assay
Outline: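 Taq polymerase stop assay: Htg24 or its non-G4 mutant template (5 μM) with 2 μM of each oligomer, […] and ligand at 0–20 μM. Cycling was 94 °C for 5 min, then 30 cycles of 94/56/72 °C at 30 s each. Products were resolved on 15% PAGE and stained with SYBR Gold.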

DNA = test: Binding affinity to ds26 DNA (unknown origin) assessed as equilibrium binding constant at 5 uM at 25 degreeC by […]; format: nucleic-acid assay
Outline: (§1)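 Fluorescence titration: ligand 5 μM in 10 mM Tris-HCl pH 7.4 with 60 mM KCl, nucleic acid added until saturation, 25 °C. Keq from nonlinear fit of F/F0 to an independent-site model.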

Quadruplex DNA [2] = test: Binding affinity to c-myc promoter G-quadruplex DNA Pu22 (unknown origin) assessed as equilibrium binding constant at 5 uM at 25 degreeC by […]; format: nucleic-acid assay; outline: as §1
Quadruplex DNA [3] = test: Binding affinity to telomeric Htg24 G-quadruplex DNA (unknown origin) assessed as fluorescence quantum yield by fluorescence spectrophotometric method; format: nucleic-acid assay
Outline: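 Fluorescence quantum yield determined against fluorescein (Φ = 0.95) in 1% NaOH ethanol. Five increasing ligand concentrations added to fixed DNA, with absorbance and emission recorded for each.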

Quadruplex DNA [4] = test: Binding affinity to telomeric Htg24 G-quadruplex DNA (unknown origin) at 5 uM at pH 7.4 by UV-spectrophotometric titration analysis; format: nucleic-acid assay
Outline: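 UV-vis titration of ligand (5 μM) with Htg24 (0–15 μM) in 10 mM Tris-HCl pH 7.4 containing 60 mM KCl, added until saturation.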

Quadruplex DNA [5] = test: Binding affinity to telomeric Htg24 G-quadruplex DNA (unknown origin) assessed as dissociation constant by isothermal titration calorimetric analysis; format: nucleic-acid assay
Outline: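 ITC at 25 °C: DNA preannealed at 95 °C for 5 min, cooled and held at 4 °C overnight, in 25 mM KH2PO4, 60 mM KCl, pH 7.4, 0.5% DMSO. DNA 10 μM in cell, ligand 500 μM in syringe; 19 injections of 4 s, 150 s apart, 750 rpm stirring; blank heat subtracted before model fitting.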

Quadruplex DNA [6] = test: Binding affinity to G4 quadruplex DNA in human HeLa cells assessed as BG4 foci formation at 10 to 20 uM; format: cell-based; details: dose 10-20 µM
HeLa = test: Effect on telomere length in human HeLa cells assessed as reduction of telomere length incubated for 18 days by qRT-PCR analysis; format: functional, cell-based; details: dose 0.5-4 µM, time 18.0 day
Outline: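 HeLa cells were treated with graded compound concentrations (0–4 μM) for 18 days. Genomic DNA was isolated by proteinase K digestion and phenol/chloroform extraction. Relative telomere length was measured by qPCR against hRPLPO using the ΔΔCt method; three independent experiments.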

[7] = Drug uptake in nucleolus of human U87 cells assessed as disappearance of fluorescence signal at 5 uM for 30 mins co-stained with DAPI for 10 mins followed by treating with DNase and measured after 30 mins by confocal laser fluorescence microscopic analysis; format: ADME, subcellular; details: u-87mg atcc, 1.167 h, time 70 min
HepG2 = test: Antiproliferative activity against human HepG2 cells assessed as reduction in cell viability […] by MTT assay; format: functional, cell-based
U-87 MG = test: Antiproliferative activity against human U87 cells assessed as reduction in cell viability […] by MTT assay; format: functional, cell-based, U-87MG ATCC
16HBE14o- = test: Cytotoxicity against human 16HBE14o- cells assessed as cell viability incubated for 48 hrs by MTT assay; format: cell-based; details: 36 h, in the assay text read “36 hrs” for “48 hrs”
Outline: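 Cells were plated and grown 48 h at 37 °C, 5% CO2, in DMEM with 10% FBS. They were then given graded ligand concentrations for 36 h and treated with MTT (5 mg/ml) for 4 h in the dark. Formazan was dissolved in DMSO and absorbance read at 577 nm. IC50 was taken from a sigmoidal dose–response fit; three independent experiments.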

[8] = test system: Quadruplex DNA [UNDEFINED MUTATION]; test: Effect on confirmation of telomeric Htg24 G-quadruplex DNA G16T mutant (unknown origin) assessed as parallel topology at 5 uM at pH 7.4 by circular dichroism analysis; format: nucleic-acid assay; details: Homo sapiens
Outline: (§2)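 CD spectra recorded on G4-DNA and ligand, each at 5 μM, in 10 mM Tris-HCl, pH 7.4, with 60 mM KCl. Scan range 220–340 nm in a 1 mm quartz cuvette, 1 nm bandwidth and step, 0.5 s/point. Each spectrum is the average of three scans.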

[9] = test system: Quadruplex DNA [UNDEFINED MUTATION]; test: Effect on confirmation of telomeric Htg24 G-quadruplex DNA A20G mutant (unknown origin) assessed as hybrid topology at 5 uM at pH 7.4 by circular dichroism analysis; format: nucleic-acid assay; details: Homo sapiens; outline: as §2
[10] = test system: Quadruplex DNA [UNDEFINED MUTATION]; test: Effect on confirmation of telomeric Htg24 G-quadruplex DNA G22C mutant (unknown origin) assessed as hybrid topology at 5 uM at pH 7.4 by circular dichroism analysis; format: nucleic-acid assay; details: Homo sapiens; outline: as §2
[11] = test system: Quadruplex DNA [UNDEFINED MUTATION]; test: Effect on confirmation of telomeric Htg24 G-quadruplex DNA G22T mutant (unknown origin) assessed as hybrid topology at 5 uM at pH 7.4 by circular dichroism analysis; format: nucleic-acid assay; details: Homo sapiens; outline: as §2
[12] = test system: Quadruplex DNA [UNDEFINED MUTATION]; test: Binding affinity to telomeric Htg24 G-quadruplex DNA A14G mutant (unknown origin) assessed as negative fluorescence signal at 5 uM under pH condition 7.4 by fluorescence titration analysis; format: nucleic-acid assay; details: Homo sapiens
Outline: (§3)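 Ligand 5 μM mixed with wild-type or point-mutant Htg24 in Tris-HCl buffer with 60 mM KCl; signal change calculated as (F mutant − F wild type)/F wild type.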

[13] = test system: Quadruplex DNA [UNDEFINED MUTATION]; test: Binding affinity to telomeric Htg24 G-quadruplex DNA G16C mutant (unknown origin) assessed as negative fluorescence signal at 5 uM under pH condition 7.4 by fluorescence titration analysis; format: nucleic-acid assay; details: Homo sapiens; outline: as §3
[14] = test system: Quadruplex DNA [UNDEFINED MUTATION]; test: Binding affinity to telomeric Htg24 G-quadruplex DNA A20G mutant (unknown origin) assessed as negative fluorescence signal at 5 uM under pH condition 7.4 by fluorescence titration analysis; format: nucleic-acid assay; details: Homo sapiens; outline: as §3
[15] = test system: Quadruplex DNA [UNDEFINED MUTATION]; test: Binding affinity to telomeric Htg24 G-quadruplex DNA G22T mutant (unknown origin) assessed as negative fluorescence signal at 5 uM under pH condition 7.4 by fluorescence titration analysis; format: nucleic-acid assay; details: Homo sapiens
Outline: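 Ligand held at 5 μM and mixed with each Htg24 point mutant in Tris-HCl buffer containing 60 mM KCl, pH 7.4. Fluorescence was read, and the signal change was computed as (F mutant − F wild type)/F wild type.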

[16] = test system: Quadruplex DNA [UNDEFINED MUTATION]; test: Binding affinity to telomeric Htg24 G-quadruplex DNA G21C mutant (unknown origin) assessed as strong fluorescence signal at 5 uM under pH condition 7.4 by fluorescence titration analysis; format: nucleic-acid assay; details: Homo sapiens; outline: as §3
[17] = test system: Quadruplex DNA [UNDEFINED MUTATION]; test: Binding affinity to telomeric Htg24 G-quadruplex DNA G15A mutant (unknown origin) assessed as fluorescence signal at 5 uM under pH condition 7.4 by fluorescence titration analysis; format: nucleic-acid assay; details: Homo sapiens
[18] = test system: Quadruplex DNA [UNDEFINED MUTATION]; test: Binding affinity to telomeric Htg24 G-quadruplex DNA G11A mutant (unknown origin) assessed as fluorescence signal at 5 uM under pH condition 7.4 by fluorescence titration analysis; format: nucleic-acid assay; details: Homo sapiens
[19] = Water solubility of compound at 25 degreeC; format: physicochemical
Outline: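 Solubility in water measured at 25 °C.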

Compound: CN(C)c1ccc(/C=C/c2cc(/C=C3\Sc4ccccc4N3CCCN3CCOCC3)c3ccccc3[n+]2C)cc1.[I-]
- Activity (Quadruplex DNA [1]): Active
- Kb (DNA): 367000 M⁻¹
- Kb (Quadruplex DNA [2]): 309000 M⁻¹
- Activity (Quadruplex DNA [3]): 0.217
- Activity (Quadruplex DNA [4]): Active
- Kd (Quadruplex DNA [5]): 0.65 µM
- Activity (Quadruplex DNA [6]): Active
- Activity (HeLa): Dose-Dependent Effect
- Drug uptake [7]: Active
- IC50 (HepG2): 12.8 µM
- IC50 (U-87 MG): 15.2 µM
- IC50 (16HBE14o-): 52.3 µM
- Activity [8]: Active
- Activity [9]: Active
- Activity [10]: Active
- Activity [11]: Active
- Activity [12]: Active
- Activity [13]: Active
- Activity [14]: Active
- Activity [15]: Active
- Activity [16]: Active
- Activity [17]: inactive
- Activity [18]: inactive
- solubility [19]: 122 µM
